From ChEMBL document CHEMBL1154983, “Arylpiperazine-containing pyrrole 3-carboxamide derivatives targeting serotonin 5-HT(2A), 5-HT(2C), and the serotonin transporter as a potential antidepressant” (Bioorg Med Chem Lett, 2010)
Active and inactive are the calls of the source. No cut-off for these calls is given here.

Tests used:
[1] = molecular target: T1, 5-hydroxytryptamine receptor 2C (Homo sapiens, UniProt P28335); assay: Displacement of [3H]mesulergine from human recombinant 5-HT2C receptor expressed in CHO-K1 cells after 60 mins by rapid filtration assay; format: cell-based
T1 sequence (P28335 whole entry): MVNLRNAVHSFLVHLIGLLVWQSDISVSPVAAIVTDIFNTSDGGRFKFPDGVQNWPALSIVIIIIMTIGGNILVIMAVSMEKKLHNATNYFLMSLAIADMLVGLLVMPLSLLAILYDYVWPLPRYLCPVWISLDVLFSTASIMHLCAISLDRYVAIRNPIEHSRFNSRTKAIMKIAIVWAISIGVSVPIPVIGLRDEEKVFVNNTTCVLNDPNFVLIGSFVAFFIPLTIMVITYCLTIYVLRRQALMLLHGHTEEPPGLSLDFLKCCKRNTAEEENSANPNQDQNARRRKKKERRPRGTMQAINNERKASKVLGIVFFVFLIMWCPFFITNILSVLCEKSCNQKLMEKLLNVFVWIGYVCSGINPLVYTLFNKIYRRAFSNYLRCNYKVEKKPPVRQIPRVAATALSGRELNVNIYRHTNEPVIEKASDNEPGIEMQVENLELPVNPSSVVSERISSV
Outline: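 Frozen membranes were from CHO-K1 cells stably expressing human recombinant 5-HT2C, with 1.4 nM [3H]mesulergine. Buffer was 50 mM Tris–HCl pH 7.4, 4 mM CaCl2 and 0.1% ascorbic acid, with methiothepin for nonspecific binding. Incubation ran 60 min at 27 °C, stopped by rapid filtration through 0.5% PEI-presoaked glass-fibre filters.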

[2] = molecular target: Sodium-dependent serotonin transporter (Homo sapiens, UniProt P31645); assay: Displacement of [3H]imipramine from human SERT expressed in HEK293 cells after 30 mins by rapid filtration assay; format: cell-based
Chain of Sodium-dependent serotonin transporter (P31645 whole entry): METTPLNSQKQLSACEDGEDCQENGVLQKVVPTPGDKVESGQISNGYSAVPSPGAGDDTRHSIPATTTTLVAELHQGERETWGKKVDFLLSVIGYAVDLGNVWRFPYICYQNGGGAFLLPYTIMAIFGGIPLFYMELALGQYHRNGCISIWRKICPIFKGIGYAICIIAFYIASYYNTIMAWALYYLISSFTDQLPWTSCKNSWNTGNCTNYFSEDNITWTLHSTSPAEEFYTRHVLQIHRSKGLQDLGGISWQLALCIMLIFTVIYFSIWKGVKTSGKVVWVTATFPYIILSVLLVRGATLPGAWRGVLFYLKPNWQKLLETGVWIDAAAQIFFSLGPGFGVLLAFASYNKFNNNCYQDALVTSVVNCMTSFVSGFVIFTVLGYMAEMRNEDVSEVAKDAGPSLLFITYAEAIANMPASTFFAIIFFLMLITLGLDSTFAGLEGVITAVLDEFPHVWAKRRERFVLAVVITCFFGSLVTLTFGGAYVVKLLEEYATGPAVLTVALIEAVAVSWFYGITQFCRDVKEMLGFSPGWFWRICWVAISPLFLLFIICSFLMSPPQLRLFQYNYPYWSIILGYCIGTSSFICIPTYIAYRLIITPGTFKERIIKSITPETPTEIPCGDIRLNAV
Outline: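 Frozen membranes were from HEK293 cells expressing human SERT, with 4 nM [3H]imipramine in 50 mM Tris–HCl pH 7.4, 120 mM NaCl and 5 mM KCl. Unlabelled imipramine defined nonspecific binding. Incubation ran 30 min at 27 °C, terminated by rapid filtration through 0.5% PEI-presoaked glass-fibre filters.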

[3] = molecular target: 5-hydroxytryptamine receptor 2A (Homo sapiens, UniProt P28223); assay: Displacement of [3H]ketanserin from human recombinant 5-HT2A receptor expressed in CHO-K1 cells after 60 mins; format: cell-based
Chain of 5-hydroxytryptamine receptor 2A (P28223 whole entry): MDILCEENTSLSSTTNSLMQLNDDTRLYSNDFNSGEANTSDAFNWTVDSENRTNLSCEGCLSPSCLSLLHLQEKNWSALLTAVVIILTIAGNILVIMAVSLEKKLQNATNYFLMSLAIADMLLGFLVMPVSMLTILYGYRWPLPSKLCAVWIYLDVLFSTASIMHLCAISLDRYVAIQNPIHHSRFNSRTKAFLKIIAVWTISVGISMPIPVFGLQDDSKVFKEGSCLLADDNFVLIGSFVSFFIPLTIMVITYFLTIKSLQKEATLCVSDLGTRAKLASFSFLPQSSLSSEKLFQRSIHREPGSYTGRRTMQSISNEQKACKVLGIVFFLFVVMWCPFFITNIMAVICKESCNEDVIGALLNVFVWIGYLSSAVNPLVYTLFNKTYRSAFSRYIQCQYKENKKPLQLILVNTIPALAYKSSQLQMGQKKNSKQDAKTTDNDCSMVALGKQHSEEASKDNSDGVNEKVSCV
Outline: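 Membranes were from CHO-K1 cells stably expressing 5-HT2A. Radioligand was at 1 nM, with mianserin defining nonspecific binding. Incubation ran 60 min at 27 °C in 50 mM Tris–HCl pH 7.4 with 4 mM CaCl2 and 0.1% ascorbic acid. Harvesting was by filtration through glass-fibre filters presoaked in 0.5% PEI.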

Mus musculus [4] = assay: Antidepressant activity in mouse assessed as decrease in duration of immobility at 100 mg/kg, po during final 5 mins of the 6 mins session by forced swimming test; format: functional; design: scale not given: the % may be the effect or the level left
Outline: (§1)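 Mice swam 10 min in a 25-cm glass cylinder (10 cm diameter) holding 15 cm of water at 23 1 °C. Twenty-four hours later, drug was given po 60 min before retesting. Immobility (floating upright with only small movements keeping head above water) was totalled over the last 5 min of the 6-min test.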

Mus musculus [5] = assay: Antidepressant activity in mouse assessed as decrease in duration of immobility at 10 mg/kg, po during final 5 mins of the 6 mins session by forced swimming test; format: functional; outline: as §1
[6] = molecular target: 5-hydroxytryptamine receptor 7 (Homo sapiens, UniProt P34969); assay: Inhibition of 5HT7 receptor
Chain of 5-hydroxytryptamine receptor 7 (P34969 whole entry): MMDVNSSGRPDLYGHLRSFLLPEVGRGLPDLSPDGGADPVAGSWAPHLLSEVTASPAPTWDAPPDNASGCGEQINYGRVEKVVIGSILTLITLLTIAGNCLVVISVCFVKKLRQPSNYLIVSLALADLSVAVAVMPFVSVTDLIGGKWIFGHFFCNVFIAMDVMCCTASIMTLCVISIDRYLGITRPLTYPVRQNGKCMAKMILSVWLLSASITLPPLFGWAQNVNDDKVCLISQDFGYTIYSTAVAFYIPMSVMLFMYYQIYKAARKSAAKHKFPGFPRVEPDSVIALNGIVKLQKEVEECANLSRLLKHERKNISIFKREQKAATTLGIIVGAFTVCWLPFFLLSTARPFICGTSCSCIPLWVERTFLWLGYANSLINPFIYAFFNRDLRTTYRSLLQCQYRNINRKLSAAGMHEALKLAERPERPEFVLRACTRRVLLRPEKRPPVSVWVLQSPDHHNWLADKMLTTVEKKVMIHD

D(2) dopamine receptor = D(2) dopamine receptor (Homo sapiens, UniProt P14416); assay: Inhibition of dopamine D2 receptor
Chain of D(2) dopamine receptor (P14416 whole entry): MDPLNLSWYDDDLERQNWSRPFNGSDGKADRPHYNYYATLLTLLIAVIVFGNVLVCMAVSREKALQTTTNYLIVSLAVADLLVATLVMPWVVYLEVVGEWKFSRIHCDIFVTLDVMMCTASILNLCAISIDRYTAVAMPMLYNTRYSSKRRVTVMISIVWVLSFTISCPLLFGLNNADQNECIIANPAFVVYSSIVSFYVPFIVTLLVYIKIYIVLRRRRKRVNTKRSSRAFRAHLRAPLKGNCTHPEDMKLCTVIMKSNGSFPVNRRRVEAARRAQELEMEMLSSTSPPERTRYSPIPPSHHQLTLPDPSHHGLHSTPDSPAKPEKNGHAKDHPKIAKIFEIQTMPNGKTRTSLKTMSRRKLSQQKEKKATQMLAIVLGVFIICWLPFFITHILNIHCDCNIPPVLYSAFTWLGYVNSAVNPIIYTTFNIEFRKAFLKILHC

Mus musculus [7] = assay: Antidepressant activity in mouse assessed as decrease in duration of immobility at 25 mg/kg, po during final 5 mins of the 6 mins session by forced swimming test; format: functional; design: scale not given: the % may be the effect or the level left; outline: as §1
[8] = molecular target: T2, 5-hydroxytryptamine receptor 1A (Homo sapiens, UniProt P08908); assay: Inhibition of 5HT1A receptor
T2 sequence (P08908 whole entry): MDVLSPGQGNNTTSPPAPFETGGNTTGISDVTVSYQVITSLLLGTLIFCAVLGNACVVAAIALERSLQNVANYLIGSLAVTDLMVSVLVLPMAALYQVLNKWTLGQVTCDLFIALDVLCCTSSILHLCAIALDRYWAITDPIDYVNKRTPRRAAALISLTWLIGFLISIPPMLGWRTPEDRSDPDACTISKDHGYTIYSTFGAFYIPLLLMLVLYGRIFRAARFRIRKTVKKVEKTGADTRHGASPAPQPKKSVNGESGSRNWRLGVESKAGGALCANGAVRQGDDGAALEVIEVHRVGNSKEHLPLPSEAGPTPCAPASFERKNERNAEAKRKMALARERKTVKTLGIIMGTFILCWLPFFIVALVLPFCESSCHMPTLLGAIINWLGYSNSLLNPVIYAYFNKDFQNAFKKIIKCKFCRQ

[9] = molecular target: 5-hydroxytryptamine receptor 6 (Homo sapiens, UniProt P50406); assay: Inhibition of 5HT6 receptor
Chain of 5-hydroxytryptamine receptor 6 (P50406 whole entry): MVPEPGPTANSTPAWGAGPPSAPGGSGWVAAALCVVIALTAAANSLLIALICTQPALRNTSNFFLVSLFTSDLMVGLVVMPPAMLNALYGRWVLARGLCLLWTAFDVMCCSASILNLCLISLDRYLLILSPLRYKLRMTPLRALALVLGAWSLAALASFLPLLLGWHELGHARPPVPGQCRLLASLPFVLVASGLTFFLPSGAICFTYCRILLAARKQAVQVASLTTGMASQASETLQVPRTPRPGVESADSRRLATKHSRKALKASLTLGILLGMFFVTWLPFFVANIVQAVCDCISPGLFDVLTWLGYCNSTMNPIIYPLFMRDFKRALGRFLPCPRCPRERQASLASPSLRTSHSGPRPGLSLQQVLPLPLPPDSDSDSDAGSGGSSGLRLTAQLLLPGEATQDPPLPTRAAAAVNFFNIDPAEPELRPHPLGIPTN

D(3) dopamine receptor = D(3) dopamine receptor (Homo sapiens, UniProt P35462); assay: Inhibition of dopamine D3 receptor
Chain of D(3) dopamine receptor (P35462 whole entry): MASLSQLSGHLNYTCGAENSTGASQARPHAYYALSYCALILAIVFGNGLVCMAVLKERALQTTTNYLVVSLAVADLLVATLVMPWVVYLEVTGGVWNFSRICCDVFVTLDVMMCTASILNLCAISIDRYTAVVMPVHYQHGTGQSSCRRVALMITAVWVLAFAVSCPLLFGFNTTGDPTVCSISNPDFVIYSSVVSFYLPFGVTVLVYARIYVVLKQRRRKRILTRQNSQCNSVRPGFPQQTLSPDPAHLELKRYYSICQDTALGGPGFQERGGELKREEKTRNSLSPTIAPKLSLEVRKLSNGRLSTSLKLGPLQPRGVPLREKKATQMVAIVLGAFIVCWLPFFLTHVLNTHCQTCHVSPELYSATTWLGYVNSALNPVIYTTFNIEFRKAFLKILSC

D(4) dopamine receptor = molecular target: T3, D(4) dopamine receptor (Homo sapiens, UniProt P21917); assay: Inhibition of dopamine D4 receptor
T3 sequence (P21917 whole entry): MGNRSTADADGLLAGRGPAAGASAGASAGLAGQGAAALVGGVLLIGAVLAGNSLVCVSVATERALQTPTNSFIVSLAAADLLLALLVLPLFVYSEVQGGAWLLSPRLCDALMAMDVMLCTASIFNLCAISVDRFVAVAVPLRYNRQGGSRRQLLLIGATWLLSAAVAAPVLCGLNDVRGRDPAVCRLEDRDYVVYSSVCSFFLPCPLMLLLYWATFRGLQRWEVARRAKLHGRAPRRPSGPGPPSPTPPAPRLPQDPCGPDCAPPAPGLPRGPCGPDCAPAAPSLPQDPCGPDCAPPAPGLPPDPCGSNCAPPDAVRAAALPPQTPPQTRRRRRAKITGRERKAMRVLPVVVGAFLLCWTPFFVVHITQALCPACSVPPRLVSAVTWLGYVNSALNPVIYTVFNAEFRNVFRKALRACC

Rattus norvegicus [10] = assay: Dose normalized AUC (0 to infinity) in rat at 1 mg/kg, iv; format: ADME, organism-based; design: dose 1 mg/kg, route intravenous; details: in vivo
Outline: (§2)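 Rats dosed once with the HCl salt, either i.v. at 1 mg/kg (n = 2 or 3) or orally at 5 mg/kg (n = 3). Plasma and brain levels were followed to derive Cmax, Clast, Tmax, t1/2, AUC, dose-normalised AUC, oral bioavailability (F) and the brain/plasma ratio.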

[11] = Elimination half life in rat at 5 mg/kg, po; format: ADME, organism-based; design: dose 5 mg/kg, route oral; details: in vivo, read-out: beta t1/2 (converted); outline: as §2
[12] = Half life in rat plasma; format: ADME, cell-free; outline: as §2
[13] = Half life in rat brain; format: ADME, tissue-based; outline: as §2
[14] = Half life in rat at 1 mg/kg, iv; format: ADME, organism-based; design: dose 1 mg/kg, route intravenous; details: in vivo; outline: as §2
Rattus norvegicus [15] = assay: Dose normalized AUCirlf in rat at 5 mg/kg, po; format: ADME, organism-based; design: dose 5 mg/kg, route oral; details: in vivo; outline: as §2
[16] = Cmax in rat brain; format: ADME, organism-based; outline: as §2
[17] = Tmax in rat brain; format: ADME, tissue-based; outline: as §2
[18] = Cmax in rat at 1 mg/kg, iv; format: ADME, organism-based; design: dose 1 mg/kg, route intravenous; details: in vivo; outline: as §2
[19] = Ratio of drug level in brain to plasma in rat; format: ADME, cell-free; outline: as §2
Plasma = assay: Clast in rat plasma; format: ADME, cell-free; outline: as §2
Rattus norvegicus [20] = assay: Clast in rat at 5 mg/kg, po; format: ADME, organism-based; design: dose 5 mg/kg, route oral; details: in vivo; outline: as §2
[21] = Cmax in rat plasma; format: ADME, organism-based; outline: as §2
[22] = Oral bioavailability in rat at 5 mg/kg; format: ADME, organism-based; details: in vivo; outline: as §2
[23] = AUC in rat brain; format: ADME, tissue-based; outline: as §2
Rattus norvegicus [24] = assay: Clast in rat at 1 mg/kg, iv; format: ADME, organism-based; design: dose 1 mg/kg, route intravenous; details: in vivo; outline: as §2
Brain = assay: Clast in rat brain; format: ADME, tissue-based; details: in vivo; outline: as §2
[25] = AUC in rat plasma; format: ADME, cell-free; outline: as §2
[26] = AUC (0 to infinity) in rat at 5 mg/kg, po; format: ADME, organism-based; design: time infinity, dose 5 mg/kg, route oral; details: plasma; outline: as §2
[27] = Tmax in rat plasma; format: ADME, cell-free; outline: as §2
[28] = Cmax in rat at 5 mg/kg, po; format: ADME, organism-based; design: dose 5 mg/kg, route oral; details: in vivo; outline: as §2
[29] = Tmax in rat at 5 mg/kg, po; format: ADME, organism-based; design: dose 5 mg/kg, route oral; details: in vivo; outline: as §2
[30] = AUC (0 to infinity) in rat at 1 mg/kg, iv; format: ADME, organism-based, Plasma; design: time infinity, dose 1 mg/kg, route intravenous; details: plasma; outline: as §2

Cc1c(C(=O)NCCCN2CCN(c3cccc(Cl)c3)CC2)cc(-c2ccccc2)n1CC(C)C
IC50 [1]: 1.6 µM
IC50 [2]: 0.11 µM
IC50 [3]: 0.333 µM

Cc1c(C(=O)NCCCN2CCN(c3cccc(Cl)c3)CC2)cc(-c2ccccc2)n1N1CCCCC1
IC50 [1]: 0.448 µM
IC50 [2]: 0.11 µM
IC50 [3]: 0.441 µM

Cc1c(C(=O)NCCN2CCN(c3cccc(Cl)c3Cl)CC2)cc(-c2ccccc2)n1C
IC50 [1]: 0.156 µM
IC50 [2]: 0.057 µM
IC50 [3]: 0.175 µM

CCn1c(-c2ccccc2)cc(C(=O)NCCCN2CCN(c3cccc(Cl)c3Cl)CC2)c1C
Activity (Mus musculus [4]): <25%
Activity (Mus musculus [5]): inactive

Cc1c(C(=O)NCCCN2CCN(c3cccc(Cl)c3Cl)CC2)cc(-c2ccccc2)n1N1CCCCC1
Activity (Mus musculus [4]): Active
Activity (Mus musculus [5]): inactive
IC50 [6]: 0.493 µM

Cc1[nH]c(-c2ccccc2)cc1C(=O)NCCCN1CCN(c2cccc(Cl)c2Cl)CC1
IC50 (D(2) dopamine receptor): 1.07 µM
IC50 [2]: 0.137 µM
Activity (Mus musculus [7]): <50%
IC50 [8]: 0.117 µM
IC50 [9]: 1.41 µM
IC50 [6]: 0.456 µM
IC50 (D(3) dopamine receptor): 0.334 µM
IC50 (D(4) dopamine receptor): 1.84 µM

Cc1c(C(=O)NCCCN2CCN(c3cccc(Cl)c3Cl)CC2)cc(-c2ccccc2)n1C.Cl
AUC/dose (Rattus norvegicus [10]): 18.703 µg·min/mL
half-life [11]: 3.14 h
half-life [12]: 3.71 h
half-life [13]: 4.28 h
half-life [14]: 2.82 h
AUC/dose (Rattus norvegicus [15]): 4.63 µg·min/mL
Cmax [16]: 0.03 µg/mL
Tmax [17]: 2 h
Cmax [18]: 0.454 µg/mL
Kp [19]: 34.5
Clast (Plasma): 0.04 µg/mL
Clast (Rattus norvegicus [20]): 0.001 µg/mL
Cmax [21]: 0.07 µg/mL
bioavailability [22]: 24.8%
AUC [23]: 0.0827 µg·h/mL
Clast (Rattus norvegicus [24]): 0.008 µg/mL
Clast (Brain): 0.02 µg/mL
AUC [25]: 0.24 µg·h/mL
AUC(0-inf) [26]: 0.386 µg·h/mL
Tmax [27]: 1 h
Cmax [28]: 0.118 µg/mL
Tmax [29]: 0.75 h
AUC(0-inf) [30]: 0.312 µg·h/mL

Cc1c(C(=O)NCCCN2CCN(c3cccc(Cl)c3)CC2)cc(-c2ccccc2)n1C
Activity (Mus musculus [4]): inactive

Cc1c(C(=O)NCCCN2CCN(c3cccc(Cl)c3)CC2)cc(-c2ccccc2)n1Cc1ccccc1
IC50 [1]: 1.44 µM
IC50 [2]: 0.235 µM
IC50 [3]: 0.179 µM
